From ChEMBL document CHEMBL1152539, “Synthesis and evaluation of bioactive naphthoquinones from the Brazilian medicinal plant, Tabebuia avellanedae” (Bioorg Med Chem, 2009)
In brackets after ≈: the same amount, converted by molar mass.

Tests used:
[1] = test system: Raji; experiment: Inhibition of 12-O-tetradecanoylphorbol-13-acetate-induced EBV-early antigen activation in human Raji cells assessed as EA induction at 1000 molar ratio after 48 hrs by immunofluorescence technique relative to 12-O-tetradecanoylphorbol-13-acetate; assay type: cell-based; conditions: human gammaherpesvirus 4
Method in brief: (§1)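 Raji cells were incubated for 48 h at 37 °C in medium with n-butyric acid (4 mM), TPA (32 pmol) and graded amounts of test compound. Smears were stained for EBV-EA by indirect immunofluorescence, and positive cells were counted among at least 500 cells. Assays were run in triplicate. Activity was expressed relative to the n-butyric acid plus TPA control, set as 100%.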

[2] = test system: Raji; experiment: Inhibition of 12-O-tetradecanoylphorbol-13-acetate-induced EBV-early antigen activation in human Raji cells assessed as EA induction at 100 molar ratio after 48 hrs by immunofluorescence technique relative to 12-O-tetradecanoylphorbol-13-acetate; assay type: cell-based; set-up: scale not given: the % may be the effect or the level left; conditions: human gammaherpesvirus 4; method in brief: as §1
[3] = Cytotoxicity against human Raji cells assessed as cell viability at 1000 molar ratio after 48 hrs by trypan blue staining; assay type: cell-based; conditions: read-out: Activity
Method in brief: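 Raji cells were exposed for 48 h at 37 °C to n-butyric acid (4 mM), TPA (32 pmol) and test compound, as in the EBV-EA induction setup. Viability of the treated cells was then measured by trypan blue staining.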

[4] = test system: Raji; experiment: Inhibition of 12-O-tetradecanoylphorbol-13-acetate-induced EBV-early antigen activation in human Raji cells assessed as EA induction at 10 molar ratio after 48 hrs by immunofluorescence technique relative to 12-O-tetradecanoylphorbol-13-acetate; assay type: cell-based; set-up: scale not given: the % may be the effect or the level left; conditions: human gammaherpesvirus 4; method in brief: as §1
[5] = test system: Raji; experiment: Inhibition of 12-O-tetradecanoylphorbol-13-acetate-induced EBV-early antigen activation in human Raji cells assessed as EA induction at 500 molar ratio after 48 hrs by immunofluorescence technique relative to 12-O-tetradecanoylphorbol-13-acetate; assay type: cell-based; set-up: scale not given: the % may be the effect or the level left; conditions: human gammaherpesvirus 4; method in brief: as §1
[6] = Inhibition of 12-O-tetradecanoylphorbol-13-acetate-induced EBV-early antigen activation in human Raji cells after 48 hrs by immunofluorescence technique; assay type: cell-based, human gammaherpesvirus 4; method in brief: as §1
[7] = test system: Pseudomonas aeruginosa; experiment: Antimicrobial activity against Pseudomonas aeruginosa NBRC13275 after 24 hrs by broth dilution method; assay type: functional; conditions: NBRC13275, 24 h
Method in brief: (§2)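 Modified NCCLS broth dilution. A 50 µL aliquot of bacterial cells (10⁶/mL in 0.85% NaCl) was added to 1 mL Mueller-Hinton broth containing compound over a 0.1–100 range.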

[8] = test system: Bacillus subtilis; experiment: Antimicrobial activity against Bacillus subtilis NBRC3134 after 24 hrs by broth dilution method; assay type: functional; conditions: NBRC3134, 24 h; method in brief: as §2
[9] = Anticancer activity against DMBA/TPA-induced skin cancer in mouse assessed as incidence of papilloma at 85 nmol administered before TPA challenge measured after 20 weeks; assay type: functional
Method in brief: (§3)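 Mouse two-stage skin model: DMBA 390 nmol in 0.1 mL acetone applied topically by pipet. One week later, the same skin site was painted with test compound (85 nmol in acetone) or acetone alone, 60 min before TPA (1.7 nmol). Tumor response was scored as the average number of papillomas per mouse and the percentage of mice bearing papillomas.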

[10] = test system: Aspergillus fumigatus; experiment: Antimicrobial activity against Aspergillus fumigatus NBRC4400 after 24 hrs by broth dilution method; assay type: functional; conditions: NBRC4400, 24 h
[11] = test system: Candida albicans; experiment: Antimicrobial activity against Candida albicans NBRC1060 after 3-5 days by broth dilution method; conditions: NBRC1060, 3-5 days
[12] = Anticancer activity against DMBA/TPA-induced skin cancer in mouse assessed as incidence of papilloma at 85 nmol administered before TPA challenge measured after 15 weeks; assay type: functional; method in brief: as §3
[13] = test system: Paecilomyces variotii; experiment: Antimicrobial activity against Paecilomyces variotii NBRC4855 after 24 hrs by broth dilution method; assay type: functional; conditions: NBRC4855, 24 h
[14] = test system: Bacillus mycoides; experiment: Antimicrobial activity against Bacillus mycoides ATCC 11778 after 24 hrs by broth dilution method; assay type: functional; conditions: ATCC 11778, 24 h; method in brief: as §2
[15] = test system: Hepatocyte; experiment: Antiproliferative activity against human hepatocytes after 72 hrs by trypan blue exclusion assay; assay type: cell-based
Method in brief: (§4)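 Cells were kept in DMEM with 10% fetal serum and exposed to four concentrations of compound for 72 h at 37 °C in humidified 5% CO₂. They were then stained with 0.25% trypan blue for 20 min, and viable cells were counted by light microscopy. IC₅₀ was derived from separate experiments run in triplicate.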

[16] = Antiproliferative activity against human Hs888Lu cells after 72 hrs by trypan blue exclusion assay; assay type: cell-based; method in brief: as §4
[17] = Anticancer activity against DMBA/TPA-induced skin cancer in mouse assessed as incidence of papilloma at 85 nmol administered before TPA challenge measured after 10 weeks; assay type: functional; method in brief: as §3
[18] = Antiproliferative activity against human SVCT-M12 cells after 72 hrs by trypan blue exclusion assay; assay type: cell-based; conditions: SVCT-M12, 72 h; method in brief: as §4
[19] = test system: Salmonella enteritidis; experiment: Antimicrobial activity against Salmonella enteritidis OPS10 after 24 hrs by broth dilution method; assay type: functional, Salmonella enterica subsp. enterica serovar Enteritidis; conditions: Salmonella enterica, OPS10, 24 h; method in brief: as §2
[20] = Antiproliferative activity against human skin fibroblast after 72 hrs by trypan blue exclusion assay; assay type: cell-based; method in brief: as §4
[21] = test system: Saccharomyces cerevisiae; experiment: Antimicrobial activity against Saccharomyces cerevisiae NBRC10114 after 3-5 days by broth dilution method; conditions: NBRC10114, 3-5 days
[22] = test system: MCF7; experiment: Antiproliferative activity against human MCF7 cells after 72 hrs by trypan blue exclusion assay; assay type: functional, cell-based; conditions: MCF7, 72 h; method in brief: as §4
[23] = test system: Escherichia coli; experiment: Antimicrobial activity against Escherichia coli ATCC 11775 after 24 hrs by broth dilution method; assay type: functional; conditions: ATCC 11775, 24 h; method in brief: as §2
[24] = Anticancer activity against DMBA/TPA-induced skin cancer in mouse assessed as number of papillomas per mouse at 85 nmol administered before TPA challenge measured after 20 weeks; assay type: functional; method in brief: as §3
[25] = test system: Staphylococcus aureus; experiment: Antimicrobial activity against Staphylococcus aureus NBRC13276 after 24 hrs by broth dilution method; assay type: functional; conditions: NBRC13276, 24 h; method in brief: as §2
[26] = test system: Penicillium expansum; experiment: Antimicrobial activity against Penicillium expansum NBRC8800 after 3-5 days by broth dilution method; conditions: NBRC8800, 3-5 days
[27] = test system: Naganishia albida; experiment: Antimicrobial activity against Cryptococcus albidus NBRC0378 after 24 hrs by broth dilution method; assay type: functional; conditions: NBRC0378, 24 h
[28] = test system: A549; experiment: Antiproliferative activity against human A549 cells after 72 hrs by trypan blue exclusion assay; assay type: functional, cell-based; conditions: A549, 72 h; method in brief: as §4
[29] = test system: Saccharomyces cerevisiae; experiment: Antimicrobial activity against Saccharomyces cerevisiae NBRC10114 after 24 hrs by broth dilution method; assay type: functional; conditions: NBRC10114, 24 h
[30] = test system: Candida albicans; experiment: Antimicrobial activity against Candida albicans NBRC1060 after 24 hrs by broth dilution method; assay type: functional; conditions: NBRC1060, 24 h
[31] = test system: Aspergillus fumigatus; experiment: Antimicrobial activity against Aspergillus fumigatus NBRC4400 after 3-5 days by broth dilution method; conditions: NBRC4400, 3-5 days
[32] = test system: Paecilomyces variotii; experiment: Antimicrobial activity against Paecilomyces variotii NBRC4855 after 3-5 days by broth dilution method; conditions: NBRC4855, 3-5 days
[33] = test system: Penicillium expansum; experiment: Antimicrobial activity against Penicillium expansum NBRC8800 after 24 hrs by broth dilution method; assay type: functional; conditions: NBRC8800, 24 h
[34] = test system: Naganishia albida; experiment: Antimicrobial activity against Cryptococcus albidus NBRC0378 after 3-5 days by broth dilution method; conditions: NBRC0378, 3-5 days
[35] = test system: PC-3; experiment: Antiproliferative activity against human PC3 cells after 72 hrs by trypan blue exclusion assay; assay type: functional, cell-based; conditions: PC-3, 72 h; method in brief: as §4

Row | Structure (SMILES) | EA induction relative to TPA control [1] [%] | Activity [2] [%] | viability at 48 h, 1000 molar ratio [3] [%] | Activity [4] [%] | Activity [5] [%] | IC50 [6] [mol ratio/32 pmol TPA] | MIC [7] [µg/mL] | MIC [8] [µg/mL] | MIC [11] [µg/mL] | MIC [14] [µg/mL] | EC50 [16] [µM] | EC50 [18] [µM] | MIC [19] [µg/mL] | IC50 [22] [µM] | MIC [23] [µg/mL] | MIC [25] [µg/mL] | MIC [26] [µg/mL] | IC50 [28] [µM] | MIC [29] [µg/mL] | MIC [31] [µg/mL] | also measured
1 | CC(O)c1cc2c(o1)C(=O)c1c(O)cccc1C2=O (racemic) | 8.9 | 59 | 60 | 84.6 | 28.4 | 306 | – | – | – | – | – | – | – | – | – | – | – | – | – | – | –
2 | COc1cc(/C=C/C(=O)CC(=O)/C=C/c2ccc(O)c(OC)c2)ccc1O [CURCUMIN] | 8.9 | 74.5 | – | 95.8 | 40.3 | 345 | – | – | – | – | – | – | – | – | – | – | – | – | – | – | –
3 | C[C@H](O)c1cc2c(o1)C(=O)c1cccc(O)c1C2=O | 0 | 16.9 | 60 | 50 | 4.4 | 33.2 | > 100 | 0.78 (≈ 3.02 µM) | 25 (≈ 96.8 µM) | 0.78 (≈ 3.02 µM) | 5.51 | 3.36 | > 100 | 0.51 | > 100 | 3.13 (≈ 12.1 µM) | 25 (≈ 96.8 µM) | 0.78 | – | – | Activity [9]: 67%; MIC [10]: 12.5 µg/mL (≈ 48.4 µM); Activity [12]: 47%; MIC [13]: 25 µg/mL (≈ 96.8 µM); EC50 [15]: 11.1 µM; Activity [17]: 7%; EC50 [20]: 11.1 µM; MIC [21]: 3.13 µg/mL (≈ 12.1 µM); Activity [24]: 3.9; MIC [27]: 1.56 µg/mL (≈ 6.04 µM)
4 | C[C@@H](O)c1cc2c(o1)C(=O)c1c(O)cccc1C2=O | 4.2 | 52.5 | 60 | 76.3 | 20.4 | 201 | > 100 | 1.56 (≈ 6.04 µM) | – | 1.56 (≈ 6.04 µM) | – | – | > 100 | – | > 100 | 6.25 (≈ 24.2 µM) | – | – | 3.13 (≈ 12.1 µM) | 25 (≈ 96.8 µM) | MIC [30]: 25 µg/mL (≈ 96.8 µM); MIC [32]: 50 µg/mL (≈ 194 µM); MIC [33]: 50 µg/mL (≈ 194 µM); MIC [34]: 1.56 µg/mL (≈ 6.04 µM)
5 | CC1(C)S[C@@H]2[C@H](NC(=O)Cc3ccccc3)C(=O)N2[C@H]1C(=O)O [PENICILLIN G] | – | – | – | – | – | – | – | 0.39 (≈ 1.17 µM) | – | 1.56 (≈ 4.67 µM) | – | – | – | – | – | 0.39 (≈ 1.17 µM) | – | – | – | – | –
6 | C[C@H](O)c1cc2c(o1)C(=O)c1c(O)cccc1C2=O | 7.4 | 58.2 | 60 | 80.5 | 26.5 | 271 | > 100 | 1.56 (≈ 6.04 µM) | 25 (≈ 96.8 µM) | 1.56 (≈ 6.04 µM) | 14.6 | 14.6 | > 100 | 2.61 | > 100 | 6.25 (≈ 24.2 µM) | 50 (≈ 194 µM) | 4.31 | 3.13 (≈ 12.1 µM) | 25 (≈ 96.8 µM) | IC50 [35]: 1.57 µM; MIC [32]: 50 µg/mL (≈ 194 µM); MIC [34]: 1.56 µg/mL (≈ 6.04 µM)
